Consider two molecules from PMC6415968 (Organic letters, 2018).

The target of experiment [1] is T1, ERβ (Homo sapiens, UniProt Q92731). The note with it: ref HsiehRW; RajanSS; SharmaSK; GreeneGL Steroids, 2008, 73, 59–68; cited from earlier work.
For experiment [2], the target named is T1, ERβ. Nature of the experiment: estrogen receptor β agonist assay. Format: cell-based.
A further experiment has as its target cdc-2-like kinase CLK4 (Homo sapiens, UniProt Q9HAZ1). Nature of the experiment: Kd determination CLK4. Format: binding.
A further experiment deals with CLK2 (Homo sapiens, UniProt P49760). Nature of the experiment: Kd determination CLK2. The experiment is classed as binding.
The subject of experiment [3] is 12 human primary cell-based systems. The experiment in a line: BioMAP Diversity PLUS panel. Particulars: comparison with reference database of >4,000 agents.
The target in experiment [4] is T1, ERβ. The experiment in a line: estrogen receptor β antagonist assay. Format: cell-based. Particulars: concentrations up to 10 μM.
Another experiment has as its system cells (mitosis). The experiment in a line: mitotic arrest in cells. Format: cell-based.
For experiment [5], the system named is MDA-MB-231 human breast cancer cells. The experiment in a line: growth inhibition assay, MDA-MB-231. The experiment is classed as cell-based. An outline of the steps: (§1)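 Simple growth-inhibition assay in two human cancer lines, MDA-MB-231 (breast) and AsPC-1 (pancreatic), run without a particular target in mind. Cells exposed to a range of test compound concentrations, highest 40 μM. GI50 (μM) read.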

The target in experiment [6] is T2, ERα (Homo sapiens, UniProt P03372).
T2 sequence (P03372 1-595): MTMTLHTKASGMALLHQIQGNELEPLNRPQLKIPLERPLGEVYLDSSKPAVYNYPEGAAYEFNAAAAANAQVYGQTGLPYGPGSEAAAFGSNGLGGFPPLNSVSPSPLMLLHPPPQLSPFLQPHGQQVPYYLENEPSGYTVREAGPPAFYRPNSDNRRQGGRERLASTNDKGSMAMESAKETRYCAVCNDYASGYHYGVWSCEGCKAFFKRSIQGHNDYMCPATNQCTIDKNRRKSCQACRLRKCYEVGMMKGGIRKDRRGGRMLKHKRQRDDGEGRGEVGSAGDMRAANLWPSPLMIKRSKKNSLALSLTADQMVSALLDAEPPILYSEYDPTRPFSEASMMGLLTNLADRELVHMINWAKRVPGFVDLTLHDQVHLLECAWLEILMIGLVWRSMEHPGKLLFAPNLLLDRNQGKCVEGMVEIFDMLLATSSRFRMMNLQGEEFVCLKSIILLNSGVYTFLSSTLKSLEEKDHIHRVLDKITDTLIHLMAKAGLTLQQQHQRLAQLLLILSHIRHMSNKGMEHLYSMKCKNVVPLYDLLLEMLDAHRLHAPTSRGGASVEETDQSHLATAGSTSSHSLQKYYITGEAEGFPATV
Nature of the experiment: estrogen receptor α antagonist assay. The experiment is classed as cell-based. The note with it: concentrations up to 10 μM.

The test system of experiment [7] is AsPC-1 human tumor cell line (pancreatic cancer). The experiment in a line: growth inhibition assay, AsPC-1. The experiment is classed as cell-based. Particulars: ASPC1. The essentials:
as §1

For the next experiment, the target named is CLK1 (Homo sapiens, UniProt P49759). Nature of the experiment: Kd determination CLK1. The experiment is classed as binding.
Experiment [8] deals with T2, ERα. The experiment in a line: estrogen receptor α agonist assay. Format: cell-based. Particulars: estrogen receptor agonism.
The test system of a further experiment is panel of 468 kinases. Nature of the experiment: KINOMEscan panel of 468 kinases. Format: binding. Particulars: kinases bound divided by distinct kinases tested.
For another experiment, the system named is CLK1,2,4. The experiment in a line: established model for inhibition of CLK1,2,4 in cells. The experiment is classed as cell-based.
The next experiment addresses DYRK1A (Homo sapiens, UniProt Q13627). The experiment in a line: Kd determination DYRK1A. Format: binding.

In brackets after ≈: the same amount, converted by molar mass. Several values for one entry are separate records, joined by “and”; a condition that tells them apart may be missing. Identical values can stand only once. Entries after “also recorded” stand apart in the source; their conditions may differ.

T1 sequence (Q92731 whole entry): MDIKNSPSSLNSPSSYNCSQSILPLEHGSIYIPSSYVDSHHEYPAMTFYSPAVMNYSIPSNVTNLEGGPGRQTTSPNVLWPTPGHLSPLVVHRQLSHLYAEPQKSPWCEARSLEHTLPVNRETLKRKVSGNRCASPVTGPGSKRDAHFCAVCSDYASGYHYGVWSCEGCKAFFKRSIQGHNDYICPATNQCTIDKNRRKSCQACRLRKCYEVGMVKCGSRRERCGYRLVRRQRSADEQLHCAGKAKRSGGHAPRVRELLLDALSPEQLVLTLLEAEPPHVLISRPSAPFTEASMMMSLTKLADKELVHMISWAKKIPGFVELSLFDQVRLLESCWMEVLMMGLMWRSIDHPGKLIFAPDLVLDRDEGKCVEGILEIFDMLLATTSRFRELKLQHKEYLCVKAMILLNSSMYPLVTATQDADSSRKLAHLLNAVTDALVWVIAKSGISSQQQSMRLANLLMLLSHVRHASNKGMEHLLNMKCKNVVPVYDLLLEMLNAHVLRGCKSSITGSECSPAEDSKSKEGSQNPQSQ
Sequence of CLK1 (P49759 whole entry): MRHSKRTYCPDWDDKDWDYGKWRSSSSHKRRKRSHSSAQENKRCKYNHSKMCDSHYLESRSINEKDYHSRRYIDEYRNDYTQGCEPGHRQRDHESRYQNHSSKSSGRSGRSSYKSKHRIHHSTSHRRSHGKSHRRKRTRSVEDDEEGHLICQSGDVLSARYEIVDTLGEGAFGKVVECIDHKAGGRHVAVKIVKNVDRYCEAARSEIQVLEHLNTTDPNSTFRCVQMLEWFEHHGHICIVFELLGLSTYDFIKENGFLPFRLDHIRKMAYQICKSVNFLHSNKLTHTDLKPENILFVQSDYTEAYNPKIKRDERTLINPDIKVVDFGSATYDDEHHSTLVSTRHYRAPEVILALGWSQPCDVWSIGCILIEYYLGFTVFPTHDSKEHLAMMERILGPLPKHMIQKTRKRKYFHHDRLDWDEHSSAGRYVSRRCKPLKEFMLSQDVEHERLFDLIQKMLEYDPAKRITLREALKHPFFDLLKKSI
Sequence of CLK2 (P49760 whole entry): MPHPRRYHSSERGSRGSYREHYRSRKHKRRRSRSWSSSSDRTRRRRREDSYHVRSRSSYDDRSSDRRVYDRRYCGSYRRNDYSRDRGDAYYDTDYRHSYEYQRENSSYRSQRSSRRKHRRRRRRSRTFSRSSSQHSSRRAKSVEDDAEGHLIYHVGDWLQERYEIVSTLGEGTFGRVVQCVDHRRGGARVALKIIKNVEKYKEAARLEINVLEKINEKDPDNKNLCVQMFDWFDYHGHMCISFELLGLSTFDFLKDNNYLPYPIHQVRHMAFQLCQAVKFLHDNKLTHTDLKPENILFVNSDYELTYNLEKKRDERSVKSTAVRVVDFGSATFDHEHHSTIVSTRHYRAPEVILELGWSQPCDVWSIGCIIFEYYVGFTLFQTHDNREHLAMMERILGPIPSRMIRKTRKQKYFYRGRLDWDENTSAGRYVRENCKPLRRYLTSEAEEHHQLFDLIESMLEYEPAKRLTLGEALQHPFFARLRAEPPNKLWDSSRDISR
Sequence of cdc-2-like kinase CLK4 (Q9HAZ1 whole entry): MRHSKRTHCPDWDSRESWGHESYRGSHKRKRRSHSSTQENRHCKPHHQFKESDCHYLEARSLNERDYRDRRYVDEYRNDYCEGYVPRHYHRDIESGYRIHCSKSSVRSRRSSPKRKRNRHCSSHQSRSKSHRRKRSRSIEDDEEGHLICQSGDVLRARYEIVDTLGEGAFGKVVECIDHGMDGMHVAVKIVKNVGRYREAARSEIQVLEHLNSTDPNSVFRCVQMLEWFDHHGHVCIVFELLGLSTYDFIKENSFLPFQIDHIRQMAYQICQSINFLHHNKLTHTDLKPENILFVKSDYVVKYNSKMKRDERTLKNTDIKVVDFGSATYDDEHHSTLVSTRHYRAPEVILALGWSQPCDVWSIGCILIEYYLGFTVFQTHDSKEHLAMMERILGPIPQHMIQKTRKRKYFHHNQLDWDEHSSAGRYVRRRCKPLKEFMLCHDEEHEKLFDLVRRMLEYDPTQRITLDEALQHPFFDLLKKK

On to `C[C@]12CCc3c(ccc4cc(O)ccc34)[C@@H]1CC[C@@H]2O` [17-β-dihydroequilenin], for which the “shift in selectivity for agonism of ER-β” value at ERβ [1] is given as “related shift in selectivity for agonism of ER-β”.
One may read the EC50 as the midpoint of the concentration-response curve. The term Kd denotes the concentration at which binding is half-saturated. Low values mean a tighter complex, high ones a looser complex. What is called GI50 is the concentration at which growth is held to half of that of the control. `C[C@]12CCc3c(ccc4ccc(O)cc34)[C@@H]1C[C@@H](O)C2` [VII, estra-1,3,5(10),6,8-pentaene-2,16α-diol]: on ERβ [2], a half-maximal response (EC50) required 0.021 µM. Further, the “shift in selectivity favoring agonism of ERβ over ERα in comparison to 17-β-estradiol” value on ERβ [2] (ERβ vs ERα, relative to 17-β-estradiol) is around 4 fold. The Kd on cdc-2-like kinase CLK4 was 0.35 µM; on CLK2 it was 2 µM; on CLK1, 1.4 µM; on DYRK1A, 2 µM. Moreover, the “BioMAP phenotypic profile similarity to reference agents” value in experiment [3] is “favorable comparison to both 17-β estradiol (a dual ERα and ERβ agonist) as well as 2-methoxyestradiol; also recorded: correlation with several microtubule targeting agents (combretastatin A4, 2-methoxyestradiol and paclitaxel); also recorded: related to the clinically relevant microtubule-targeting agent paclitaxel; also recorded: phenotypically related to paclitaxel”. Also, at ERβ [4], the “antagonist activity at ERβ” value is given as “not showing activity as an antagonist”. For the same molecule, in the experiment on cells (mitosis), the mitotic arrest result is reported as “arrests cells in mitosis; also recorded: induces mitotic arrest in cells”. The concentration for 50% growth inhibition (GI50) in experiment [5] was around 0.2 µg/mL (≈ 0.745 µM); in experiment [7], ~0.5 µg/mL and 2 µM. Also, on ERα [6], the “antagonist activity at ERα” value is given as “not showing activity as an antagonist”. At ERα [8], the “agonist potency order ERβ vs ERα” value is “potency for ERβ > ERα”. Besides, the “S-score(35)” value in the experiment on panel of 468 kinases was determined as 0.03. Besides, in the experiment on CLK1,2,4, the “CLK inhibitory activity in cells” value is on record as “no evidence of CLK inhibitory activity in cells”.
